Assay [1] has as its system A2780. The assay can be described thus: cytotoxic activity toward A2780 ovarian human cell line sensitive (S) to cisplatin in experiment 3. Format: functional, cell-based. A digest of the protocol:
(§1)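 Cisplatin-sensitive parental A2780/S human ovarian carcinoma cells, grown in RPMI 1640 with FBS at 37 °C under 5% CO2 and subcultured twice weekly. Exponentially growing cells were treated for 72 h, and growth inhibition was measured by sulforhodamine B assay in RPMI 1640 + 5% FBS. IC50 is the mean ± SE of ≥3 determinations, or the mean of two.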

The subject of assay [2] is A2780. Briefly: cytotoxic activity toward A2780 ovarian human cell line resistant (R) to cisplatin in experiment 3. Format: functional, cell-based. In a few lines: (§2)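 A2780/R human ovarian carcinoma cells, made cisplatin-resistant by repeated weekly 1-h exposure of the parental line to 50 μM cisplatin, kept in RPMI 1640 with FBS at 37 °C and 5% CO2. Exponentially growing cells were exposed to compound for 72 h, and growth was read by SRB assay in RPMI 1640 + 5% FBS. IC50 is the mean ± SE of at least three determinations, or the mean of two.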

Assay [3] in a line: Ratio of cytotoxic activity against resistant cell line to that of sensitive cell line. Format: functional.
Assay [4] concerns A2780. The assay can be described thus: cytotoxic activity toward A2780 ovarian human cell line sensitive (S) to cisplatin in experiment 1. Format: functional, cell-based. In a few lines:
as §1

Assay [5] relates to A2780. The assay can be described thus: cytotoxic activity toward A2780 ovarian human cell line resistant (R) to cisplatin in experiment 2. Format: functional, cell-based.
Assay [6] relates to A2780. The assay can be described thus: cytotoxic activity toward A2780 ovarian human cell line sensitive (S) to cisplatin in experiment 2. The class given is functional, cell-based.
Assay [7] deals with A2780. The assay can be described thus: cytotoxic activity toward A2780 ovarian human cell line sensitive (S) to cisplatin in experiment 5. Format: functional, cell-based. In a few lines: as §1
Assay [8] has as its system A2780. The assay can be described thus: cytotoxic activity toward A2780 ovarian human cell line resistant (R) to cisplatin in experiment 5. The class given is functional, cell-based. A digest of the protocol:
as §2

In assay [9] the test system is A2780. The assay can be described thus: cytotoxic activity toward A2780 ovarian human cell line sensitive (S) to cisplatin in experiment 8. Format: functional, cell-based. In a few lines:
as §1

In assay [10] the test system is A2780. Briefly: cytotoxic activity toward A2780 ovarian human cell line resistant (R) to cisplatin in experiment 8. Format: functional, cell-based. A digest of the protocol:
as §2

Another assay concerns L1210. The assay can be described thus: Cytotoxicity measured against L1210 cell line. Format: functional, cell-based, Mus musculus.
The test system of assay [11] is A2780. The assay can be described thus: cytotoxic activity toward A2780 ovarian human cell line sensitive (S) to cisplatin. The class given is functional, cell-based. In a few lines:
as §1

For orientation: IC50 means the point on the concentration scale where inhibition reaches its midpoint. On to `c1cnc2c(c1)ccc1cccnc12` [PHENANTHROLINE], for which the IC50 stood at 3.66 µM in the assay on A2780 [1] (Homo sapiens, A2780) and 2.73 µM in the assay with A2780 [2] (Homo sapiens, A2780). In addition, the Ratio in [3] came to 0.75. For `c1ccc(-c2cccc(-c3ccccn3)n2)nc1` [TERPYRIDINE], the IC50 in the assay on A2780 [4] (Homo sapiens, A2780) stood at 0.125 µM; with A2780 [5] (Homo sapiens, A2780), 0.36 µM. For the same compound, the Ratio in assay [3] is 2.88. AU(TERPY) [listing 1 of 2 here]: the half-maximal inhibitory concentration (IC50) was 0.2 µM in the assay on A2780 [4] (a2780) and 0.37 µM with A2780 [2] (a2780). On to AU(TERPY) [listing 2 of 2 here], for which, in assay [3], the Ratio worked out at 1.23. As to AUCL3(EN2) [listing 1 of 2 here], the IC50 was 8.36 µM in the assay with A2780 [1] (a2780) and 17 µM in the assay with A2780 [2] (a2780). For the compound AUCL3(EN2) [listing 2 of 2 here], the Ratio in assay [3] is 2.03. Take AUCL(DIEN) [listing 1 of 2 here]: the IC50 was found to be 8.2 µM in the assay on A2780 [6] and 18.7 µM in the assay with A2780 [2] (a2780). Turning to AUCL(DIEN) [listing 2 of 2 here], the Ratio in [3] is 2.28. For AUCYCLAM, the IC50 in the assay on A2780 [6] was 99 µM; in the assay with A2780 [5] (a2780), over 120 µM. As for AUPHEN [listing 1 of 2 here], the half-maximal inhibitory concentration (IC50) amounted to 3.8 µM in the assay with A2780 [7] and 3.49 µM with A2780 [8]. As for AUPHEN [listing 2 of 2 here], the Ratio in assay [3] worked out at 0.92. Consider CISPLATIN [listing 1 of 2 here], for which the IC50 with A2780 [9] is 1.22 µM; with A2780 [10], 14.2 µM; in the assay with L1210, 2.3 µM. As for CISPLATIN [listing 2 of 2 here], the Ratio in [3] was found to be 11.6. In the case of [AuCl4]-, the IC50 in the assay on A2780 [11] was 11 µM. In the assay on L1210, [Pt-(dien)Cl]Cl returned a concentration for half-maximal inhibition (IC50) of 271 µM. Turning to [Pt-(en2)]Cl2, the half-inhibitory concentration (IC50) in the assay with L1210 came to 1680 µM.
